{
  "source": "ChEMBL document CHEMBL4428038",
  "about": "“Overcoming chloroquine resistance in malaria: Design, synthesis and structure-activity relationships of novel chemoreversal agents” (Eur J Med Chem, 2016)",
  "key": {"Plasmodium falciparum [1]": {"test_system": "Plasmodium falciparum", "assay": "Intrinsic antimalarial activity against intermediate chloroquine-resistant Plasmodium falciparum 7G8 isolate MRA-154 harboring CRT SVMNT haplotype mutant assessed as reduction in parasite viability at 500 nM", "type": "functional, organism-based"}, "Plasmodium falciparum [2]": {"test_system": "Plasmodium falciparum", "assay": "Intrinsic antimalarial activity against chloroquine-sensitive Plasmodium falciparum HB3 isolate MRA-155 assessed as reduction in parasite viability at 500 nM", "type": "functional, organism-based"}, "Plasmodium falciparum [3]": {"test_system": "Plasmodium falciparum", "assay": "Potentiation of chloroquine-induced antimalarial activity against chloroquine-sensitive Plasmodium falciparum HB3 isolate MRA-155 assessed as reduction in chloroquine IC50 at 500 nM relative to chloroquine alone", "type": "functional"}, "Plasmodium falciparum [4]": {"test_system": "Plasmodium falciparum", "assay": "Potentiation of chloroquine-induced antimalarial activity against chloroquine-sensitive Plasmodium falciparum 3D7 isolate MRA-102 assessed as reduction in chloroquine IC50 at 500 nM relative to chloroquine alone", "type": "functional"}, "[5]": {"assay": "Resistance index, ratio of chloroquine IC50 for intermediate chloroquine-resistant Plasmodium falciparum 7G8 isolate MRA-154 CRT SVMNT haplotype mutant to chloroquine IC50 for chloroquine-sensitive Plasmodium falciparum 3D7 isolate MRA-102 at 500 nM", "summary_of_the_method": "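Chloroquine IC50 was measured with the chemoreversal agent fixed at 500 nM in K1 or 7G8 and in sensitive 3D7 (means, n = 3). The resistance ratio is the chloroquine IC50 in K1 or 7G8 divided by the chloroquine IC50 in 3D7.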"}, "Plasmodium falciparum [6]": {"test_system": "Plasmodium falciparum", "assay": "Potentiation of chloroquine-induced antimalarial activity against chloroquine-sensitive Plasmodium falciparum 3D7 isolate MRA-102 assessed as concentration required for 50% reduction in chloroquine IC50 at 500 nM relative to chloroquine alone", "type": "functional, organism-based"}, "[7]": {"assay": "Permeability of compound incubated for 16 hrs at pH 7.4 by PAMPA", "type": "ADME", "conditions": "read-out: Peff"}, "[8]": {"test_system": "T1, Chloroquine resistance transporter (Plasmodium falciparum), Q9N623 [K76T]", "T1 sequence (whole entry)": "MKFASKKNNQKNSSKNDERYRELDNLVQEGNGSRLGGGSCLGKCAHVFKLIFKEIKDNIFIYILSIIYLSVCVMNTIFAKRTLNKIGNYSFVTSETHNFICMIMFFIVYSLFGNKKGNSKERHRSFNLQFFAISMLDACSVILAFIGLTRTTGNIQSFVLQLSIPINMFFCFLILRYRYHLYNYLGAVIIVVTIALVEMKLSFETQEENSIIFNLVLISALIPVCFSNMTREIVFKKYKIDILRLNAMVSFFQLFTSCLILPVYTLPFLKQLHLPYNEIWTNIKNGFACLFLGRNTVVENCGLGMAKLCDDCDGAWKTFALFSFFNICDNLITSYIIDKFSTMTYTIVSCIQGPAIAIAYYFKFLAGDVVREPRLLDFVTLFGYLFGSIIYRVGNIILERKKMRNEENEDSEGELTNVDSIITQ", "assay": "Inhibition of CRT K76T mutant in chloroquine/artemisinin-resistant Plasmodium falciparum ARS233 assessed as reversal of chloroquine resistance by measuring reduction in chloroquine IC50 at 500 nM relative to chloroquine alone"}, "[9]": {"assay": "Therapeutic index, ratio of IC50 for TAMH to EC50 for chloroquine-resistant Plasmodium falciparum K1 isolate MRA-159 CRT CVIET haplotype mutant", "type": "toxicity", "conditions": "mouse, TAMH cells; read-out: Ratio IC50/EC50", "summary_of_the_method": "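Host-cell IC50 was measured by ATP-luminescence viability assay in TAMH hepatocytes (mean of n = 4 independent determinations) or AC10 cardiomyocytes. Each IC50 was divided by the K1 EC50, the concentration of chemoreversal agent that halves the chloroquine concentration needed for 50% parasite inhibition.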"}, "Plasmodium falciparum K1 [10]": {"test_system": "Plasmodium falciparum K1", "assay": "Inhibition of CRT CVIET haplotype mutant in chloroquine-resistant Plasmodium falciparum K1 isolate MRA-159 assessed as reversal of chloroquine resistance by measuring reduction in chloroquine IC50 at 500 nM relative to chloroquine alone"}, "[11]": {"test_system": "T1, Chloroquine resistance transporter (Plasmodium falciparum), Q9N623 [K76T]", "assay": "Inhibition of CRT K76T mutant in chloroquine-resistant Plasmodium falciparum Dd2 isolate MRA-156 assessed as reversal of chloroquine resistance by measuring reduction in chloroquine IC50 at 500 nM relative to chloroquine alone"}, "[12]": {"assay": "Cytotoxicity against human AC10 cells assessed as reduction in cell viability by CellTiter-Glo assay", "type": "cell-based", "summary_of_the_method": "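For TAMH (hepatocyte line) and AC10 (cardiomyocyte line), viability was read by ATP luminescence (CellTiter-Glo), and the value reported is IC50.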"}, "[13]": {"assay": "Resistance index, ratio of EC50 for intermediate chloroquine-resistant Plasmodium falciparum 7G8 isolate MRA-154 CRT SVMNT haplotype mutant to EC50 for chloroquine-sensitive Plasmodium falciparum 3D7 isolate MRA-102", "summary_of_the_method": "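EC50 is the concentration of chemoreversal agent that halves the chloroquine concentration needed to inhibit survival of half the parasites. It was derived from dose-dependent shifts in chloroquine IC50, measured in 7G8 and 3D7. The index is the 7G8 EC50 divided by the 3D7 EC50.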"}, "[14]": {"assay": "Inhibition of CRT CVIET haplotype mutant in chloroquine-resistant Plasmodium falciparum K1 isolate MRA-159 assessed as reversal of chloroquine resistance by measuring reduction in chloroquine IC50 relative to chloroquine alone", "summary_of_the_method": "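Chloroquine IC50 was determined in the presence of a fixed 500 nM chemoreversal agent, against chloroquine alone. The RMI is the ratio of chloroquine IC50 with agent to chloroquine IC50 alone. Mean of n = 3; two-tailed t test versus chloroquine without agent.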"}, "[15]": {"test_system": "Plasmodium falciparum 7G8", "assay": "Inhibition of CRT SVMNT haplotype mutant in intermediate chloroquine-resistant Plasmodium falciparum 7G8 isolate MRA-154 t assessed as reversal of chloroquine resistance by measuring reduction in chloroquine IC50 at 500 nM relative to chloroquine alone"}, "Plasmodium falciparum K1 [16]": {"test_system": "Plasmodium falciparum K1", "assay": "Inhibition of CRT CVIET haplotype mutant in Plasmodium falciparum K1 isolate MRA-159 infected in erythrocytes assessed as chloroquine-coumarin probe accumulation at 10 uM after 10 hrs by Hoechst 33342 staining based flow cytometry (reference value: 35.57 +/- 3.84%)", "type": "cell-based", "set-up": "scale not given: the % may be the effect or the level left", "summary_of_the_method": "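Infected erythrocyte cultures at 2.5% hematocrit and 7–12% parasitemia, synchronized to late-ring/early-trophozoite stage, were incubated with chloroquine-coumarin probe plus test agent for 10 h at 37 C. Cells were then washed, resuspended in PBS and read by flow cytometry (405 nm excitation, 450/50 filter). Hoechst-stained duplicate wells set parasitemia. Uptake = % infected erythrocytes fluorescent. Controls: PBS (negative), desipramine and parent compound (positive). ≥3 independent experiments; mean ± SEM.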"}, "[17]": {"test_system": "T1, Chloroquine resistance transporter (Plasmodium falciparum), Q9N623 [K76T]", "assay": "Inhibition of CRT K76T mutant in chloroquine/artemisinin-resistant Plasmodium falciparum ARS272 assessed as reversal of chloroquine resistance by measuring reduction in chloroquine IC50 at 500 nM relative to chloroquine alone"}, "[18]": {"assay": "Aqueous kinetic solubility of compound in pH 7.4 solution incubated for 24 hrs", "type": "physicochemical", "conditions": "aqueous solution pH 7.4, pH 7.4; read-out: Kinetic_solubility"}, "Plasmodium falciparum [19]": {"test_system": "Plasmodium falciparum", "assay": "Intrinsic antimalarial activity against chloroquine/artemisinin-resistant Plasmodium falciparum ARS272 harboring CRT K76T mutant assessed as reduction in parasite viability at 500 nM", "type": "functional, organism-based"}, "Plasmodium falciparum [20]": {"test_system": "Plasmodium falciparum", "assay": "Intrinsic antimalarial activity against chloroquine/artemisinin-resistant Plasmodium falciparum NHP4773 harboring CRT K76T mutant assessed as reduction in parasite viability at 500 nM", "type": "functional, organism-based"}, "Plasmodium falciparum [21]": {"test_system": "Plasmodium falciparum", "assay": "Intrinsic antimalarial activity against chloroquine-resistant Plasmodium falciparum Dd2 isolate MRA-156 harboring CRT K76T mutant assessed as reduction in parasite viability at 500 nM", "type": "functional, organism-based"}},
  "note": "The source made the active and inactive calls. No cut-off for these calls is given here.",
  "data": [
    {"smiles": "c1ccc(CN[C@@H]2C3CCN(CC3)[C@@H]2Cc2ccccc2)cc1", "note": "(relative stereo)", "values": [
      {"measurement": "Activity", "setting": "Plasmodium falciparum [1]", "value": "inactive"},
      {"measurement": "Activity", "setting": "Plasmodium falciparum [2]", "value": "inactive"},
      {"measurement": "Ratio IC50", "setting": "Plasmodium falciparum [3]", "value": 1.12},
      {"measurement": "Ratio IC50", "setting": "Plasmodium falciparum [4]", "value": 1.26},
      {"measurement": "Ratio IC50", "setting": "[5]", "value": 3.9},
      {"measurement": "Activity", "setting": "Plasmodium falciparum [6]", "value": "inactive"},
      {"measurement": "Papp at 16 h", "setting": "[7]", "value": 14.5, "unit": "×10⁻⁶ cm/s"},
      {"measurement": "Ratio IC50", "setting": "[8]", "value": 0.43},
      {"measurement": "selectivity ratio", "setting": "[9]", "value": "> 588"},
      {"measurement": "Ratio IC50", "setting": "Plasmodium falciparum K1 [10]", "value": 0.39},
      {"measurement": "Ratio IC50", "setting": "[11]", "value": 0.6},
      {"measurement": "IC50", "setting": "[12]", "value": 71.5, "unit": "µM"},
      {"measurement": "Ratio EC50", "setting": "[13]", "value": 2},
      {"measurement": "EC50", "setting": "[14]", "value": 0.17, "unit": "µM"},
      {"measurement": "Ratio IC50", "setting": "[15]", "value": 0.8},
      {"measurement": "Activity", "setting": "Plasmodium falciparum K1 [16]", "value": 83.4, "unit": "%"},
      {"measurement": "Ratio IC50", "setting": "[17]", "value": 0.43},
      {"measurement": "solubility kinetic at 24 h", "setting": "[18]", "value": "> 310", "unit": "µg/mL"},
      {"measurement": "Activity", "setting": "Plasmodium falciparum [19]", "value": "inactive"},
      {"measurement": "Activity", "setting": "Plasmodium falciparum [20]", "value": "inactive"},
      {"measurement": "Activity", "setting": "Plasmodium falciparum [21]", "value": "inactive"}
    ]}
  ]
}
